Measured values as given in publication PMC4477344 (Diabetes, 2015).
Where no end group is shown, it is not given here.

Assays:
Dpp4 = settings: cited from earlier work
[1] = tested on: diet-induced obese (DIO) mice; test: GLP-1; format: in vivo, C57BL/6J male mice; settings: continuous infusion for up to 16 weeks
Outline: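 Mice were started on high-fat diet at 6–10 weeks of age and fed it for 7–22 weeks. At 13–28 weeks of age they were randomized by body weight and given osmotic minipumps delivering vehicle (0.154 mol/L NaCl/0.2% human serum albumin) or test compound at 50–70 nmol/kg/day for […]. Body weight was recorded weekly and food intake twice weekly. Fat and lean mass were measured by DXA at week 15. n = 6 per group.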

In the case of GLP-1(7-36)amide, the “time of cleavage in vivo by Dpp4 to GLP-1(9-36)amide” value (Dpp4) is given as 1 to 2 min.

In the case of LVKGR-NH2 [GLP-1(32-36)amide], the adverse effects [1] is reported as “No adverse effects”.
